Measurements as given in paper PMC6383364 (ACS chemical biology, 2019).

Assays:
[1] = target: T1, ALDH5A1 (Homo sapiens, UniProt P51649); test: isoTOP-ABPP cysteine reactivity in SW620 cells: ALDH5A1; format: cell-based; settings: 10 µM, 1 h, Table S2
T1 sequence (P51649 48-535): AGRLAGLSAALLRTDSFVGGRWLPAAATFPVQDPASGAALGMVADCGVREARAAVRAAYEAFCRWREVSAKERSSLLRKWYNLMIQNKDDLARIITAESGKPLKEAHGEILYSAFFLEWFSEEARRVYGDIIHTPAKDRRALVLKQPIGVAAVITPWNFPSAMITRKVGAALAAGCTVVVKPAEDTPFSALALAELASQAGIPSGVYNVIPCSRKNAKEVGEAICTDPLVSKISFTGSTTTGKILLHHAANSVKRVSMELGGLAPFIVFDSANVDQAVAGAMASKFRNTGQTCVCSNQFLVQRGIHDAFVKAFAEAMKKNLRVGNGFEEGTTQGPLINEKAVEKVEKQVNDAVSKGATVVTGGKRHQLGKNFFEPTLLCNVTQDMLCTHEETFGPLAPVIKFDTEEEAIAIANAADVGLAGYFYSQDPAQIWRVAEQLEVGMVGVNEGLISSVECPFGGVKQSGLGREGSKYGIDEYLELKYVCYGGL
Summary of the method: (§1)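 SW620 cells were treated with test compound (10 μM, 1 h; light) or DMSO (heavy). Cysteine reactivity was then profiled globally by isoTOP-ABPP using an alkynylated iodoacetamide probe (IA-alkyne). Heavy/light ratios for quantified cysteines were averaged across four independent biological replicates.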

[2] = target: T2, ALDH2 (Homo sapiens, UniProt P05091); test: isoTOP-ABPP cysteine reactivity in SW620 cells: ALDH2; format: cell-based; settings: 10 µM, 1 h
T2 sequence (P05091 18-517): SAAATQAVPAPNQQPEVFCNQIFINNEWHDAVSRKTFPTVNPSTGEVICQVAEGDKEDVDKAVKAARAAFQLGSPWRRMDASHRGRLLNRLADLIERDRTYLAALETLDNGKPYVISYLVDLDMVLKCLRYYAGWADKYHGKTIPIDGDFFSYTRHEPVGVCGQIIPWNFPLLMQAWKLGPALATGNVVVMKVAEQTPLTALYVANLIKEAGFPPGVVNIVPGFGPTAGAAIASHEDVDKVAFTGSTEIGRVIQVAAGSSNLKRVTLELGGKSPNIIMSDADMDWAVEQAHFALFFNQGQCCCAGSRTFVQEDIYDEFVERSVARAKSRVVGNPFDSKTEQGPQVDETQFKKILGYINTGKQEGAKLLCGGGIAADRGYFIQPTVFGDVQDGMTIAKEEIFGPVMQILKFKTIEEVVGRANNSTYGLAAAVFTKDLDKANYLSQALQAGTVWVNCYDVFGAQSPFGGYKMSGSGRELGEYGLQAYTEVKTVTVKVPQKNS
Summary of the method: as §1

[3] = target: ALDH9A1 (Homo sapiens, UniProt P49189); test: isoTOP-ABPP cysteine reactivity in SW620 cells: ALDH9A1; format: cell-based; settings: 10 µM, 1 h
Summary of the method: as §1

[4] = format: in vivo; settings: rat; for CSF AUC0–7 / CSF Cmax / Brain AUC0–7 / Brain Cmax: after BIA 10–2474 (1) 10 mg/kg p.o.; for Plasma AUC0–7: after BIA 10–2474 (1) 10 mg/kg p.o. in 0.5% methylcellulose; for Brain AUC0–7 / Brain Cmax: not corrected for binding to tissues
Summary of the method: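 Rats were dosed orally at 10 mg/kg in 0.5% methylcellulose. The parent compound and its metabolites were quantified in plasma, brain and CSF. Cmax and AUC0–7 were derived for each analyte.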

[5] = system: ~50–55 kDa protein; test: Gel-based CC-ABPP in CCF-STTG1 human astrocytoma cells; format: cell-based; settings: pre-treatment 10 µM, 1 h, then probes 7 and 8
Summary of the method: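 CCF-STTG1 human astrocytoma cells were pretreated in situ with DMSO or the parent test compound (10 μM, 1 h), then given the matching alkyne probe (1 μM, 1 h). Probe-labelled proteins were conjugated by CuAAC to a rhodamine-azide reporter, resolved by SDS-PAGE and detected by in-gel fluorescence scanning.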

[6] = target: T2, ALDH2; test: LC-MS characterisation of the adduct with ALDH2 from treated HEK293T cells; format: cell-based; settings: HEK293T cells expressing FLAG-tagged WT-ALDH2, 10 µM, 1 h; LC-MS-based proteomics
[7] = target: T2, ALDH2; test: Quantitative MS-based CC-ABPP and Western blot in CCF-STTG1 cells: ALDH2; format: cell-based; settings: pre-treatment 10 µM, 1 h, then corresponding probe 7 or 8
Summary of the method: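 CCF-STTG1 cells were grown in isotopically heavy or light amino-acid media. Cells received DMSO (heavy) or test compound (light; 10 μM, 1 h), followed by the corresponding clickable probe (1 μM, 1 h). Heavy/light protein ratios were averaged from quantified peptides across two independent biological replicates. Streptavidin-enriched fractions, with or without parent pretreatment, were immunoblotted with anti-ALDH2.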

[8] = system: ALDHs; test: ABPP reactivity with ALDHs in human cells; format: cell-based; settings: N-methyl compounds

Chain of ALDH9A1 (P49189 whole entry): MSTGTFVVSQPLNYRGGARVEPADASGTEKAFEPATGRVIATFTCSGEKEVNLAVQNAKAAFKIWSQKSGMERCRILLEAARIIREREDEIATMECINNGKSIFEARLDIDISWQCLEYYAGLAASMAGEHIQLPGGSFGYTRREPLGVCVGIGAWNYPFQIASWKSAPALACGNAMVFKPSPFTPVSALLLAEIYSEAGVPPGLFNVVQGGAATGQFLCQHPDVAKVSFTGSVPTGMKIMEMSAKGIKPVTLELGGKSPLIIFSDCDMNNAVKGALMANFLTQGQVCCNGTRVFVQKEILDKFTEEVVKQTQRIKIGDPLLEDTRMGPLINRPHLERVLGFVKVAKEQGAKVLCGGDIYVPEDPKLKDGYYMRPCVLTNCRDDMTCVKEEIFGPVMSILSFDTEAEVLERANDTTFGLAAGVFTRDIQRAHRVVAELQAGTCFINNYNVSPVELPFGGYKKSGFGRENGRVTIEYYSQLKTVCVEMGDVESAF

| IA-alkyne reactivity of C340 of ALDH5A1 [1] | IA-alkyne reactivity of C319 of ALDH2 [2] | IA-alkyne reactivity of other cysteine (C386) of ALDH2 [2] | IA-alkyne reactivity of C288 of ALDH9A1 [3] | CSF AUC0–7 [4] | CSF Cmax [4] | Plasma AUC0–7 [4] | Brain AUC0–7 [4] | Brain Cmax [4] | Adduct with C319 on ALDH2 [6] | Blockade of probe enrichment of ALDH2 (Western blotting) [7] | Structure (SMILES) | Blockade of probe labelling of ~50–55 kDa protein [5] | Reaction with ALDHs [8] |
| --- | --- | --- | --- | --- | --- | --- | --- | --- | --- | --- | --- | --- | --- |
| unchanged | blocked | unperturbed | blocked | 15.6 ng·h/mL | 5.03 ng/mL | 323 ng·h/mL | 11.8 ng·h/mL | 4.57 ng/mL | S-thiocarbamate adduct | blockade | O=C(NC1CCCCC1)n1cnc(-c2ccc[n+]([O-])c2)c1 [compound 3] | blocked | – |
| – | – | – | – | 4000 ng·h/mL | 1300 ng/mL | 13800 ng·h/mL | 2480 ng·h/mL | 939 ng/mL | – | – | CN(C(=O)n1cnc(-c2ccc[n+]([O-])c2)c1)C1CCCCC1 [BIA 10–2474 (1)] | – | fail to react |
| – | – | – | – | 113 ng·h/mL | 36.2 ng/mL | 306 ng·h/mL | 185 ng·h/mL | 252 ng/mL | – | – | CN(C(=O)n1cnc(-c2cccnc2)c1)C1CCCCC1 [compound 2] | – | – |
